# Screening results: PubChem BioAssay, several laboratories
# MC4R antag cAMP: MC4R antagonists of cAMP signaling, primary screen, cell-based, TR-FRET, antagonist arm of biased-ligand search; Melanocortin receptor 4 (Homo sapiens), P32245; MC4R-expressing cells, MTII-stimulated cAMP, LANCE TR-FRET; inhibition, % at 6.5 µM; hit rate 0.48% among 360,000; AID 540295, 2011;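 active = inhibition above its plate's cutoff, the mean of tested wells on that plate plus 3 SD, cut at about 29% in these data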;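 also: 0% = Melanotan II alone and 100% = Melanotan II plus saturating MCL0020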
#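 System: U2OS-MC4R stable cell line; Technique: Eu-cAMP/anti-cAMP TR-FRET, emission 671 nm; Repeats: single well per compound; Also added: Melanotan II; Dosing: one concentration, 6.5 µM nominal; Schedule: 30-min compound, 1-h challenge, 1-h detection, room temperature.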
# EBI2 antag: EBI2 receptor antagonists, beta-arrestin recruitment, primary screen, cell-based, luminescence, 7a,25-OHC stimulation, uHTS. G-protein coupled receptor 183 (Homo sapiens), P32249. 7a,25-OHC stimulated. inhibition, % at 5 µM. hit rate 0.81% among 360,000. AID 651636, 2012; in the data active = inhibition above about 38%;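 also: enzyme fragment complementation signal reports receptor beta-arrestin coupling in cells; 0% = agonist plus DMSO wells and 100% = wells without agonist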
# Target sequence (P32249 whole entry, looked up, the tested form may be a part): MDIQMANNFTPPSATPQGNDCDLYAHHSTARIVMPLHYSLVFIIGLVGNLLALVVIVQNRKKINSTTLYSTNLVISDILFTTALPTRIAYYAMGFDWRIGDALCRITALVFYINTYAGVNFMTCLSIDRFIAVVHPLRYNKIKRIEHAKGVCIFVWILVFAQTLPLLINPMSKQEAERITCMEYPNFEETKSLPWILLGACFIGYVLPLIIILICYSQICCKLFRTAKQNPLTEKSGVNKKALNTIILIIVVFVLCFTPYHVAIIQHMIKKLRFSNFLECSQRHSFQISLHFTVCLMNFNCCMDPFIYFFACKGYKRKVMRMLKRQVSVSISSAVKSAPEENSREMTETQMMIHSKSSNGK
# Myeloid diff 2: induction of myeloid progenitor differentiation, primary screen, cell-based, flow cytometry, MLPCN library. ER-HoxA9 myeloid progenitors, lysozyme-GFP differentiation. calls only at 10 µM. hit rate 1% among 360,000;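 active = normalized GFP-positive differentiation at or above the plate's own cutoff, the solvent-only control mean plus 3 SD; inconclusive = no clear call, values can overlap the other calls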;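 also: cells exposed to compound for four days before flow analysis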
# MC4R barr agon: MC4R agonists recruiting beta-arrestin, primary screen, cell-based, luminescence, agonist arm of biased-ligand search; U2OS MC4R beta-arrestin complementation; percent of melanotan II response, DMSO zero; hit rate 0.98% among 360,000; activation, % at 8.9 µM; AID 540308, 2011;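 active = activation above a per-plate cutoff, the mean activation of sample wells on that plate plus 3 SD, cut at about 8% in these data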
# Exocytosis inh: LAMP-1 surface exposure blockers, TALL-104 cells – cell-based, flow cytometry, MLPCN library, primary screen. TALL-104 LAMP-1 surface exposure; cells stimulated with thapsigargin and PMA. inhibition, % at 10 µM. hit rate 0.66% among 360,000;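 active = inhibition above about 55%, limit read from the data; inconclusive = no clear call, values can overlap the other calls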
# An asterisk follows results filed as active; i = inactive; u = inconclusive; x = not tested or not shown; + = active, no number. Sampled rows, rich in hits. Any-hit rate of the full collection: about 3.7%.
SMILES,MC4R antag cAMP,EBI2 antag,Myeloid diff 2,MC4R barr agon,Exocytosis inh
COCC(=O)OC/C(O)=C(\C#N)c1nc2ccccc2[nH]1,10.3,-1.5,i,-0.1,6.0
COc1ccc2c(C)cc(SCC(=O)N(C)C3CCS(=O)(=O)C3)nc2c1 (stereo not drawn),-1.3,-5.0,+,0.1,0.9
COC(=O)c1ccc(C)c(NC(=O)COC(=O)C2CC3CCCC(C2)C3=O)c1 (stereo not drawn),11.8,-8.2,i,0.2,-1.0
COc1ccc(CNC(=O)COC(=O)c2cc(-c3ccc(Cl)s3)nc3ccccc23)cc1,0.5,9.1,i,9.2*,-0.9
CCC(C(=O)Nc1ccccc1OC)n1c(C(=O)OC)cc2ccsc21 (stereo not drawn),20.2,14.2,+,2.6,-1.5
CCCC(=O)NC(c1ccco1)c1cc([N+](=O)[O-])c2cccnc2c1O (stereo not drawn),5.9,-18.3,+,-3.7,-5.3
CCOc1ccc(/C=C/c2c([N+](=O)[O-])c(=O)n(C)c(=O)n2C)cc1,-0.6,-2.4,i,-0.7,-3.7
COCCN=C1N[C@@H](c2ccc(Br)cc2)C(C(=O)OC)=C(C)N1Cc1ccccc1,3.1,6.6,+,3.2,8.0
Cc1cc(=O)[nH]c(SCC(=O)Nc2nnc(SCc3ccccc3)s2)n1,2.8,-7.8,i,8.8*,5.3
CCN1C(=O)/C(=C/N(C(C)=O)c2ccccc2)N(c2ccccc2)C1=S,13.3,-5.8,i,-2.2,3.7
Cc1cc(C(=O)Nc2nc(-c3ccccn3)cs2)ccc1[N+](=O)[O-],17.9,-1.2,i,-2.4,-1.8
CC(=O)n1cc(Nc2ccccc2C(=O)O)c2ccccc21,-5.2,1.0,i,-1.4,1.0
N#C/C(=C\C1=C(N2CCOCC2)C(=C\c2ccc(Cl)cc2)/CC1)C(=O)Nc1ccccc1F,25.4,14.0,+,-0.2,1.2
N=C1S/C(=C\c2ccc(-c3cccc(Cl)c3)o2)C(=O)N1c1nccs1,12.8,67.4*,i,-3.5,73.4*
Cc1nc(NC(=O)c2ccco2)sc1-c1csc(Nc2ccc(Cl)cc2Cl)n1,27.1,10.1,i,8.5*,-5.3
COC(=O)c1sc2ncccc2c1OCc1ccccc1Cl,15.9,15.3,i,-0.9,-4.7
O=c1cc(-c2ccc(O)c(O)c2)oc2ccc3ccccc3c12,-1.3,8.1,i,1.4,-2.9
COC(=O)C1CN(S(=O)(=O)c2ccc(C)cc2)CCN1S(=O)(=O)c1ccc(C)cc1 (stereo not drawn),6.3,54.6*,i,-2.0,0.2
CC(Sc1cccc[n+]1[O-])C(=O)NC1CCCCC1C (stereo not drawn),8.0,-1.1,i,-0.6,-3.2
Cc1cccc(COc2ccc(/C=N/NC(=O)c3nnn(-c4nonc4N)c3C)cc2)c1,16.7,7.9,i,-1.4,-5.1
CCc1ccc(NC(=O)CN(C(=O)N2CCN(CC)CC2)S(=O)(=O)c2ccc(C)cc2)cc1,3.2,3.8,i,-2.6,1.0
Cc1nn(Cc2c(F)c(F)c(F)c(F)c2F)c(C)c1NC(=O)c1ccc(COc2cc(Cl)ccc2Cl)cc1,1.0,51.0*,i,3.4,-2.6
CC(=NNc1nc2ccccc2o1)c1ncccn1,0.7,54.6*,u,-3.4,-1.6
COc1ccc([C@H]2CC(=O)C=C(c3cc(Br)ccc3OC)C2)cc1,-7.1,16.5,+,-0.8,6.1
Cc1c(C(c2ccccc2O)c2c(C)n(C)n(-c3ccccc3)c2=O)c(=O)n(-c2ccccc2)n1C,5.6,2.4,+,2.3,-2.8
SMILES,MC4R antag cAMP,EBI2 antag,Myeloid diff 2,MC4R barr agon,Exocytosis inh
CC(/C=C1\SC(=S)N(CC(=O)N2CCN(c3ccccc3)CC2)C1=O)=C\c1ccccc1,0.3,9.5,i,0.3,0.8
CCOc1ccccc1N(C)S(=O)(=O)c1ccc2c(c1)N(C(C)=O)CCO2,-0.3,-7.4,i,-1.9,-6.2
CN1C(N)=NC(=O)/C1=C/c1ccccc1F,6.2,-12.8,i,0.4,0.0
CCN1/C(=C/c2ccc3cc(C)ccc3[n+]2CC)Sc2cc(C)ccc21,-21.4,11.5,u,6.4,85.3*
CCN1CCCC1CNC(=O)CN(C)S(=O)(=O)c1ccc(Cl)cc1 (stereo not drawn),8.1,-2.5,i,-0.4,35.9
O=C(CSc1nnc2ccccn12)NNC(=O)c1cccc(Cl)c1,5.2,-17.4,i,-1.4,0.6
O=C1Nc2ccccc2/C1=C\C(=O)c1ccccc1,-4.2,61.2*,u,-1.1,24.3
O=C(O)c1ccc(NC(=O)c2ccccc2NC(=O)c2ccccc2Cl)cc1,3.2,2.6,i,-0.7,1.7
Cc1sc2nc(SCC(=O)NCc3ccco3)n(Cc3ccccc3)c(=O)c2c1C,8.1,10.5,i,-1.0,0.7
COC(=O)C1=C(C)N(Cc2ccccc2)C(=NCCc2c[nH]c3ccccc23)N[C@H]1c1cccc(F)c1,1.0,-9.2,i,8.2*,-5.0
Cc1nc(C(F)(F)F)ccc1C(=O)N1CCCC(C(=O)O)CC1 (stereo not drawn),13.0,-8.6,i,1.0,-2.2
O=C(COC(=O)c1ccc(Cl)c(Cl)c1)NC1CCCC1,3.3,-2.7,i,0.0,-12.9
C[C@H]1COc2cc(N3CCC[C@H]3CO)ccc2S(=O)(=O)N1,x,-11.0,i,x,-5.8
COc1cc(/C=C(/C#N)C(=O)c2c(C)[nH]c3ccccc23)ccc1OCC#N,-5.5,14.4,i,-0.1,56.7*
COc1ccc2c(c1)C(SCC(=O)NCCc1ccc(Cl)cc1)CC(C)(C)O2 (stereo not drawn),4.3,23.7,+,1.9,13.2
COc1ccc(C)cc1Nc1n[n+](-c2ccccc2)c(-c2cc([N+](=O)[O-])cc(OC)c2O)s1,-1.3,-11.3,+,-1.4,-1.1
C=CS(=O)(=O)c1ccc(Oc2ccc(S(=O)(=O)C=C)cc2)cc1,14.3,47.3*,i,-2.0,88.8*
CCCCOc1ccc(C(=O)NCC(=O)NC(C)CCc2ccccc2)cc1 (stereo not drawn),2.7,5.4,+,-1.5,6.4
CCOC(=O)c1c(-c2ccc(C)cc2)csc1NC(=O)/C(C#N)=C/c1ccc(O)c(OC)c1,3.5,25.2,+,-2.0,-1.2
COC(=O)C1=C(C)N(Cc2ccccc2)C(=NCCc2c[nH]c3ccccc23)N[C@H]1c1ccccc1,6.1,-2.2,i,0.4,11.3
c1ccc2c(c1)ccc1ccccc12,-6.5,-3.1,i,5.2,-1.5
Cc1cc(N2CCCC2)c(F)cc1/C=C\[N+](=O)[O-],-9.8,-11.6,u,5.3,74.4*
Cc1cc(C)n2nc(N)c(N=Nc3ccc4c(c3)OCO4)c2n1,-16.2,4.9,i,8.6*,-8.5
CCOc1ccc2[nH]cc(S(=O)(=O)c3ccc(F)cc3)c(=O)c2c1,6.2,-4.2,i,-1.4,4.3
